Values belong to the compound of their own block, whether it stands above or below them.
Tests used:
[1] = In vivo inhibition of HIF-PHD2 in C57BL/6 mouse assessed as serum erythropoietin level at 1.5 mg/kg, iv measured after 4 hrs; format: functional
Summary of the method: (§1)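 Mouse pharmacodynamic EPO assay (MoPED). Compound dosed iv; serum EPO measured 4 hr after dosing and reported in pg/mL. Minimum effective dose is the lowest dose giving EPO elevation.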

[2] = In vivo inhibition of HIF-PHD2 in C57BL/6 mouse assessed as serum erythropoietin level at 5 mg/kg, iv measured after 4 hrs; format: functional; summary of the method: as §1
[3] = In vivo inhibition of HIF-PHD2 in iv dosed C57BL/6 mouse assessed as minimum effective dose causing increase in serum erythropoietin levels measured after 4 hrs; format: functional; conditions: C57BL/6, iv, read-out: MED; summary of the method: as §1
[4] = In vivo inhibition of HIF-PHD2 in C57BL/6 mouse assessed as serum erythropoietin level at 15 mg/kg, iv measured after 4 hrs; format: functional; summary of the method: as §1
[5] = Oral bioavailability in rat at 2 mg/kg; format: ADME, organism-based; conditions: in vivo
[6] = Half life in rat at 2 mg/kg, po or 1 mg/kg, iv; format: ADME, organism-based; conditions: in vivo
[7] = Half life in dog at 1 mg/kg, po or 0.5 mg/kg, iv; format: ADME, organism-based, Canis lupus familiaris; conditions: in vivo
Summary of the method: (§2)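 Single-dose PK at 1 mg/kg po and 0.5 mg/kg iv. Mouse clearance is from blood; dog and rhesus clearance is from plasma. Mouse vehicle, both routes: DMSO:PEG400:water (5:40:55, v/v/v). Dog and monkey iv vehicle: PEG200:12%HPCD:water (30:12:58 v/v/v). Dog and monkey po vehicle: Imwitor:Tween (1:1 w/w).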

[8] = Clearance in rhesus monkey at 1 mg/kg, po or 0.5 mg/kg, iv; format: ADME, organism-based, Macaca mulatta; conditions: in vivo; summary of the method: as §2
[9] = Clearance in dog at 1 mg/kg, po or 0.5 mg/kg, iv; format: ADME, organism-based, Canis lupus familiaris; conditions: in vivo; summary of the method: as §2
[10] = Protein binding in dog plasma assessed as unbound fraction at 1 mg/kg, po or 0.5 mg/kg, iv; format: ADME, organism-based, Canis lupus familiaris; conditions: read-out: PPB
[11] = Volume of distribution at steady state in rat at 2 mg/kg, po or 1 mg/kg, iv; format: ADME, organism-based; conditions: in vivo, read-out: Vdss
[12] = Half life in rhesus monkey at 1 mg/kg, po or 0.5 mg/kg, iv; format: ADME, organism-based, Macaca mulatta; conditions: in vivo; summary of the method: as §2
[13] = Cmax in rhesus monkey at 1 mg/kg, po or 0.5 mg/kg, iv; format: ADME, organism-based, Macaca mulatta; design: dose 1 mg/kg; conditions: in vivo; summary of the method: as §2
[14] = Clearance in rat at 2 mg/kg, po or 1 mg/kg, iv; format: ADME, organism-based; conditions: in vivo
[15] = Volume of distribution at steady state in rhesus monkey at 1 mg/kg, po or 0.5 mg/kg, iv; format: ADME, organism-based, Macaca mulatta; conditions: in vivo, read-out: Vdss
Summary of the method: (§3)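 Dog and rhesus monkey dosed 1 mg/kg po and 0.5 mg/kg iv. The iv vehicle was PEG200:12%HPCD:water (30:12:58 v/v/v); the po vehicle was Imwitor:Tween (1:1 w/w). Clearance was measured in plasma. Protein binding was measured in 100% serum.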

[16] = Oral bioavailability in rhesus monkey at 1 mg/kg; format: ADME, organism-based, Macaca mulatta; conditions: in vivo; summary of the method: as §3
[17] = Protein binding in rat plasma assessed as unbound fraction at 2 mg/kg, po or 1 mg/kg, iv; format: ADME, organism-based; conditions: read-out: PPB
[18] = Oral bioavailability in dog at 1 mg/kg; format: ADME, organism-based, Canis lupus familiaris; conditions: in vivo; summary of the method: as §3
[19] = Cmax in rat at 2 mg/kg, po or 1 mg/kg, iv; format: ADME, organism-based; design: dose 2 mg/kg; conditions: in vivo
[20] = Cmax in dog at 1 mg/kg, po or 0.5 mg/kg, iv; format: ADME, organism-based, Canis lupus familiaris; design: dose 1 mg/kg; conditions: in vivo; summary of the method: as §2
[21] = Half life in mouse at 2 mg/kg, po or 1 mg/kg, iv; format: ADME, organism-based; conditions: in vivo
[22] = Volume of distribution at steady state in mouse at 2 mg/kg, po or 1 mg/kg, iv; format: ADME, organism-based; conditions: in vivo, read-out: Vdss
[23] = Cmax in mouse at 2 mg/kg, po or 1 mg/kg, iv; format: ADME, organism-based; design: dose 2 mg/kg; conditions: in vivo
[24] = Clearance in mouse at 2 mg/kg, po or 1 mg/kg, iv; format: ADME, organism-based; conditions: in vivo
[25] = In vivo inhibition of HIF-PHD2 in C57BL/6 mouse assessed as serum erythropoietin level at 50 mg/kg, iv measured after 4 hrs; format: functional; summary of the method: as §1
[26] = Oral bioavailability in mouse at 2 mg/kg; format: ADME, organism-based; conditions: in vivo
[27] = Protein binding in mouse plasma assessed as unbound fraction at 2 mg/kg, po or 1 mg/kg, iv; format: ADME, organism-based; conditions: read-out: PPB
[28] = Volume of distribution at steady state in dog at 1 mg/kg, po or 0.5 mg/kg, iv; format: ADME, organism-based, Canis lupus familiaris; conditions: in vivo, read-out: Vdss; summary of the method: as §3
[29] = Protein binding in rhesus monkey plasma assessed as unbound fraction at 1 mg/kg, po or 0.5 mg/kg, iv; format: ADME, organism-based, Macaca mulatta; conditions: read-out: PPB
[30] = target: Voltage-gated inwardly rectifying potassium channel KCNH2 (Homo sapiens, UniProt Q12809); experiment: Inhibition of human ERG
[31] = In vivo inhibition of HIF-PHD2 in C57BL/6 mouse assessed as serum erythropoietin level at 100 mg/kg, iv measured after 4 hrs; format: functional; summary of the method: as §1
Egl nine homolog 1 [32] = target: T1, Egl nine homolog 1 (Homo sapiens, UniProt Q9GZT9); experiment: Inhibition of FLAG-tagged full-length HIF-PHD2 (unknown origin) expressed in baculovirus infected Sf9 cells using 2-oxoglutarate and HIF1alpha biotinyl-DLDLEMLAPYIPMDDDFQL as peptide substrates preincubated for 30 mins followed by substrate addition and measured after 2 hrs by LANCE assay
Egl nine homolog 1 [33] = target: T1, Egl nine homolog 1; experiment: Inhibition of HIF-PHD2 (unknown origin)
[34] = Plasma clearance in rat at 2 mg/kg, po or 1 mg/kg, iv; format: ADME, organism-based

T1 sequence (Q9GZT9 whole entry): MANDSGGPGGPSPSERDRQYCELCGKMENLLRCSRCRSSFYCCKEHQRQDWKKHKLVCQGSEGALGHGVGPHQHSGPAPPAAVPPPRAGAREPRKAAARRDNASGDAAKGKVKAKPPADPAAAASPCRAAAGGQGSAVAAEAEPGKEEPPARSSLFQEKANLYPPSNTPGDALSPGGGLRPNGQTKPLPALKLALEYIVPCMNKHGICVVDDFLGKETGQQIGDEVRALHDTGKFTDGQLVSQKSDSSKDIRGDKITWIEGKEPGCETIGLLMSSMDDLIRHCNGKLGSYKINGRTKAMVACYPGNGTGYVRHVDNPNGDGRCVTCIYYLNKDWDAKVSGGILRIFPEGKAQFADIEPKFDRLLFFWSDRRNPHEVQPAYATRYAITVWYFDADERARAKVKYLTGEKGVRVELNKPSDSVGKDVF
Voltage-gated inwardly rectifying potassium channel KCNH2, sequence (Q12809 whole entry): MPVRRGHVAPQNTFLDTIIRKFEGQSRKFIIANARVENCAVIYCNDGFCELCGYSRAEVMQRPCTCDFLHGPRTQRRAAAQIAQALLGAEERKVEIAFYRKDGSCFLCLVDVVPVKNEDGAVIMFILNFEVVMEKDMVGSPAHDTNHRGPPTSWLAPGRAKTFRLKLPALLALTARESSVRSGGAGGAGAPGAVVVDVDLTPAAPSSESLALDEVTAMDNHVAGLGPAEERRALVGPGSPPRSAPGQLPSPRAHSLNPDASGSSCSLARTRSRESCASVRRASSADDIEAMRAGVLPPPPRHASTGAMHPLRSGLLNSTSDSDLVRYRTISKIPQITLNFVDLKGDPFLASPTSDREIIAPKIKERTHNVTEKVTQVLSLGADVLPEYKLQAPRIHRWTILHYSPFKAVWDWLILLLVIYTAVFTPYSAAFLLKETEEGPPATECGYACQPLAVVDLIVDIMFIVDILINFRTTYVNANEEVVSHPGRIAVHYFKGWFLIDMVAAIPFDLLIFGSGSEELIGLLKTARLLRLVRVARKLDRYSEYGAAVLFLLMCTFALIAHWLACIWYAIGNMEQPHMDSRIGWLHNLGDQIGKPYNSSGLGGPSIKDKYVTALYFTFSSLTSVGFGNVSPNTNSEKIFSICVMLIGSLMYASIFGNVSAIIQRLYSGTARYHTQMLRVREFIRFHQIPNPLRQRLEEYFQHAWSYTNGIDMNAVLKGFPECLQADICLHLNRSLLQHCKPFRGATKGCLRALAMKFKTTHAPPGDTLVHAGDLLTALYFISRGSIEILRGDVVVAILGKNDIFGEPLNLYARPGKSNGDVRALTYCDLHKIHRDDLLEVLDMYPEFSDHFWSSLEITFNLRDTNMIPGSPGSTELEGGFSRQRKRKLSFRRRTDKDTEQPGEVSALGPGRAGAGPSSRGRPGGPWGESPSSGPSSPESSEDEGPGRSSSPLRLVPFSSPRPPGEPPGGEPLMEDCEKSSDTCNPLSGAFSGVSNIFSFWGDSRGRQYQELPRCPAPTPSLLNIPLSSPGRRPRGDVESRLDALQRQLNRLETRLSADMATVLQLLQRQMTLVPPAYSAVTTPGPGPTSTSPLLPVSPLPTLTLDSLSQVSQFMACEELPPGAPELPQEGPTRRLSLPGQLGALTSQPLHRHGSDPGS

SMILES: COc1ccc(C(NC(=O)c2cnc(-n3cccn3)nc2O)c2ccc(OC)cc2)cc1
Activity [1]: 190 pg/mL | Activity [2]: 740 pg/mL | minimal effective dose [3]: 1.5 mg/kg | Activity [4]: 31000 pg/mL

SMILES: O=C(NCc1ccc(Cl)cc1)c1cnc(-n2cccn2)nc1O
Activity [4]: 1100 pg/mL

SMILES: O=C(NCc1ccc(OC(F)(F)F)cc1)c1cnc(-n2cccn2)nc1O
Activity [25]: 8900 pg/mL | Activity [4]: 180 pg/mL

SMILES: O=C(NC(c1ccccc1)c1ccccc1)c1cnc(-n2cccn2)nc1O
Activity [4]: 2900 pg/mL

SMILES: O=C(NC(c1ccccc1)c1ccccc1)c1cnc(-c2cccnn2)nc1O
Activity [2]: 380 pg/mL | Activity [4]: 1600 pg/mL | IC50 [30]: > 30000 nM

SMILES: C[C@@H](NC(=O)c1cnc(-n2cccn2)nc1O)c1ccccc1
Activity [4]: 322 pg/mL

SMILES: C[C@H](NC(=O)c1cnc(-n2cccn2)nc1O)c1ccccc1
Activity [2]: 690 pg/mL | Activity [4]: 10000 pg/mL

SMILES: C[C@@H](NC(=O)c1cnc(-n2cccn2)nc1O)c1ccc(F)cc1
Activity [4]: 350 pg/mL

SMILES: Cc1nc(-c2ncc(C(=O)NC(C)(C)c3ccccc3)c(O)n2)cs1
Activity [31]: 110 pg/mL

Second part, led by results:

bioavailability [5]: 3% | half-life [6]: 2.1 h
SMILES: CC(C)(NC(=O)c1cnc(-n2cc(C(=O)O)cn2)nc1O)c1ccccc1
Activity [4]: 1900 pg/mL

half-life [7]: 143 h
SMILES: O=C(NCc1ccc(-c2ccccc2)cc1)c1cnc(-n2cccn2)nc1O

clearance [8]: 0.001 mL/min/kg | clearance [9]: 0.004 mL/min/kg | fraction unbound [10]: 0.027 | Vd [11]: 0.06 L/kg | half-life [12]: 95 h | Cmax [13]: 22 µM | clearance [14]: 0.2 mL/min/kg | Vd [15]: 0.13 L/kg | bioavailability [16]: 71% | fraction unbound [17]: 0.012 | bioavailability [18]: 61% | Cmax [19]: 49 µM | Cmax [20]: 11 µM | half-life [21]: 3.7 h | Vd [22]: 0.3 L/kg | Cmax [23]: 30 µM | bioavailability [5]: 99% | clearance [24]: 1 mL/min/kg | half-life [7]: > 100 h | bioavailability [26]: 98% | fraction unbound [27]: 0.093 | Vd [28]: 0.1 L/kg | fraction unbound [29]: 0.004 | half-life [6]: 4.2 h
SMILES: CC(C)(NC(=O)c1cnc(-n2cccn2)nc1O)c1ccccc1
Activity [2]: 460 pg/mL | Activity [25]: 24000 pg/mL | Activity [4]: 5000 pg/mL

bioavailability [5]: 61% | half-life [6]: 2.9 h
SMILES: CC(C)(NC(=O)c1cnc(-c2cscn2)nc1O)c1ccccc1
Activity [31]: 2100 pg/mL

IC50 (Egl nine homolog 1 [32]): > 2700 nM
SMILES: CC(C)(NC(=O)c1cnc(-c2ccc(C(F)(F)F)cn2)nc1O)c1ccccc1

half-life [7]: 60 h
SMILES: C[C@H](NC(=O)c1cnc(-n2cccn2)nc1O)c1ccc(F)cc1
Activity [4]: 16000 pg/mL

Vd [11]: 0.35 L/kg | IC50 (Egl nine homolog 1 [33]): 110 nM | bioavailability [5]: 67% | clearance [34]: 2 mL/min/kg | half-life [6]: 3.3 h
SMILES: O=C(NCc1ccc(F)cc1)c1cnc(-c2ccccn2)nc1O
Activity [31]: 1200 pg/mL | minimal effective dose [3]: 100 mg/kg | IC50 [30]: > 30000 nM

bioavailability [5]: 5% | half-life [6]: 0.23 h
SMILES: CC(C)(NC(=O)c1cnc(-c2cc(C(=O)O)ccn2)nc1O)c1ccccc1
minimal effective dose [3]: 15 mg/kg | Activity [4]: 220 pg/mL

half-life [7]: 94 h
SMILES: COc1ccc([C@H](C)NC(=O)c2cnc(-n3cccn3)nc2O)cc1
Activity [4]: 5300 pg/mL
